Active and inactive are the calls of the source. The calls are words filed in the database; no cut-off is given here.
Assays:
[1] = tested on: Streptococcus intermedius; experiment: Antimicrobial activity against Streptococcus intermedius NCTC 11324 biofilm assessed as biofilm bacterial count at 0.04 ug/ml (Rvb =402.9 +/- 26.88 10^5 CFU/ml); assay type: functional
[2] = tested on: Streptococcus intermedius; experiment: Antimicrobial activity against Streptococcus intermedius SI006 biofilm harboring luxS mutant gene assessed as biofilm bacterial count at 0.02 ug/ml in presence of 0.8 nM autoinducer 4,5-dihydroxy-2,3-pentanedione (Rvb =413.7 +/- 24.47 10^5 CFU/ml); assay type: functional
[3] = tested on: Streptococcus intermedius; experiment: Antimicrobial activity against Streptococcus intermedius SI006 biofilm harboring luxS mutant gene assessed as biofilm bacterial count at 0.04 ug/ml in presence of 0.8 nM autoinducer 4,5-dihydroxy-2,3-pentanedione (Rvb =413.7 +/- 24.47 10^5 CFU/ml); assay type: functional
[4] = tested on: Streptococcus intermedius; experiment: Antimicrobial activity against Streptococcus intermedius NCTC 11324 planktonic cells assessed as bacterial count at 0.08 ug/ml (Rvb =771.7 +/- 35.14 10^8 CFU/ml); assay type: functional
In short: (§1)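 Planktonic wild-type cells were inoculated at ≈4 × 10^5 CFU/ml in TSB in ultra-low-binding plates. Media were without or with ampicillin (0.02 to 0.14 μg/ml), ciprofloxacin (0.10 to 0.35 μg/ml) or tetracycline (0.03 to 0.20 μg/ml). After 12 h at 37°C in 5% CO2 aerobic air, CFU were counted, run in parallel with the BacTiter-Glo ATP assay. Experiments were done three times in two parallels.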

[5] = tested on: Streptococcus intermedius; experiment: Antimicrobial activity against Streptococcus intermedius SI006 planktonic cells harboring luxS mutant gene assessed as bacterial count at 0.12 ug/ml (Rvb =798.3 +/- 37.09 10^8 CFU/ml); assay type: functional
[6] = tested on: Streptococcus intermedius; experiment: Antimicrobial activity against Streptococcus intermedius SI006 biofilm harboring luxS mutant gene assessed as biofilm bacterial count at 0.06 ug/ml (Rvb =310.8 +/- 17.10 10^5 CFU/ml); assay type: functional
[7] = tested on: Streptococcus intermedius; experiment: Antimicrobial activity against Streptococcus intermedius SI006 planktonic cells harboring luxS mutant gene assessed as bacterial count at 0.06 ug/ml (Rvb =798.3 +/- 37.09 10^8 CFU/ml); assay type: functional
[8] = tested on: Streptococcus intermedius; experiment: Antimicrobial activity against Streptococcus intermedius SI006 biofilm harboring luxS mutant gene assessed as biofilm bacterial count at 0.06 ug/ml in presence of 0.8 nM autoinducer 4,5-dihydroxy-2,3-pentanedione (Rvb =413.7 +/- 24.47 10^5 CFU/ml); assay type: functional
[9] = tested on: Streptococcus intermedius; experiment: Antimicrobial activity against Streptococcus intermedius SI006 planktonic cells harboring luxS mutant gene assessed as bacterial count at 0.10 ug/ml in presence of 0.8 nM autoinducer 4,5-dihydroxy-2,3-pentanedione (Rvb =793.3 +/- 42.40 10^8 CFU/ml); assay type: functional
[10] = tested on: Streptococcus intermedius; experiment: Antimicrobial activity against Streptococcus intermedius SI006 planktonic cells harboring luxS mutant gene assessed as bacterial count at 0.12 ug/ml in presence of 0.8 nM autoinducer 4,5-dihydroxy-2,3-pentanedione (Rvb =793.3 +/- 42.40 10^8 CFU/ml); assay type: functional
[11] = tested on: Streptococcus intermedius; experiment: Antimicrobial activity against Streptococcus intermedius NCTC 11324 planktonic cells assessed as bacterial count at 0.10 ug/ml (Rvb =771.7 +/- 35.14 10^8 CFU/ml); assay type: functional; in short: as §1
[12] = tested on: Streptococcus intermedius; experiment: Antimicrobial activity against Streptococcus intermedius SI006 biofilm harboring luxS mutant gene assessed as biofilm bacterial count at 0.02 ug/ml (Rvb =310.8 +/- 17.10 10^5 CFU/ml); assay type: functional
[13] = tested on: Streptococcus intermedius; experiment: Antimicrobial activity against Streptococcus intermedius SI006 planktonic cells harboring luxS mutant gene assessed as bacterial count at 0.08 ug/ml (Rvb =798.3 +/- 37.09 10^8 CFU/ml); assay type: functional
[14] = tested on: Streptococcus intermedius; experiment: Antimicrobial activity against Streptococcus intermedius NCTC 11324 biofilm assessed as biofilm bacterial count at 0.06 ug/ml (Rvb =402.9 +/- 26.88 10^5 CFU/ml); assay type: functional
[15] = tested on: Streptococcus intermedius; experiment: Antimicrobial activity against Streptococcus intermedius SI006 planktonic cells harboring luxS mutant gene assessed as bacterial count at 0.10 ug/ml (Rvb =798.3 +/- 37.09 10^8 CFU/ml); assay type: functional
[16] = tested on: Streptococcus intermedius; experiment: Antimicrobial activity against Streptococcus intermedius SI006 planktonic cells harboring luxS mutant gene assessed as bacterial count at 0.06 ug/ml in presence of 0.8 nM autoinducer 4,5-dihydroxy-2,3-pentanedione (Rvb =793.3 +/- 42.40 10^8 CFU/ml); assay type: functional
[17] = tested on: Streptococcus intermedius; experiment: Antimicrobial activity against Streptococcus intermedius NCTC 11324 biofilm assessed as biofilm bacterial count at 0.02 ug/ml (Rvb =402.9 +/- 26.88 10^5 CFU/ml); assay type: functional
[18] = tested on: Streptococcus intermedius; experiment: Antimicrobial activity against Streptococcus intermedius SI006 planktonic cells harboring luxS mutant gene assessed as bacterial count at 0.08 ug/ml in presence of 0.8 nM autoinducer 4,5-dihydroxy-2,3-pentanedione (Rvb =793.3 +/- 42.40 10^8 CFU/ml); assay type: functional
[19] = tested on: Streptococcus intermedius; experiment: Antimicrobial activity against Streptococcus intermedius NCTC 11324 planktonic cells assessed as bacterial count at 0.12 ug/ml (Rvb =771.7 +/- 35.14 10^8 CFU/ml); assay type: functional; in short: as §1
[20] = tested on: Streptococcus intermedius; experiment: Antimicrobial activity against Streptococcus intermedius NCTC 11324 planktonic cells assessed as bacterial count at 0.06 ug/ml (Rvb =771.7 +/- 35.14 10^8 CFU/ml); assay type: functional; in short: as §1
[21] = tested on: Streptococcus intermedius; experiment: Antimicrobial activity against Streptococcus intermedius NCTC 11324 assessed as biofilm formation at 0.04 to 0.10 ug/ml; assay type: functional, organism-based
In short: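 Wild-type NCTC 11324 was grown overnight in TSB and inoculated into TSB with ampicillin (0.02 to 0.10 μg/ml), ciprofloxacin (0.10 to 0.28 μg/ml) or tetracycline (0.05 to 0.30 μg/ml), added at time zero. Wells held plastic coverslips and were incubated 12 h at 37°C in 5% CO2 aerobic air. Biofilm was measured as described previously. Experiments were done three times in three parallels.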

[22] = tested on: Streptococcus intermedius; experiment: Antimicrobial activity against Streptococcus intermedius NCTC 11324 assessed as growth inhibition at 0.16 ug/ml; assay type: functional
In short: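 Broth microdilution MIC in ultra-low-binding 96-well plates, inoculum ≈4 × 10^5. Growth was read at 595 nm, and the MIC was taken as the lowest antibiotic concentration inhibiting growth.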

[23] = tested on: Streptococcus intermedius; experiment: Antimicrobial activity against Streptococcus intermedius SI006 biofilm harboring luxS mutant gene assessed as biofilm bacterial count at 0.04 ug/ml (Rvb =310.8 +/- 17.10 10^5 CFU/ml); assay type: functional

## CC1(C)S[C@@H]2[C@H](NC(=O)[C@H](N)c3ccccc3)C(=O)N2[C@H]1C(=O)O [AMPICILLIN]
[1]
  CFU: 621.6 ×10⁵ /ml
[2]
  CFU: 459.5 ×10⁵ /ml
[3]
  CFU: 686 ×10⁵ /ml
[4]
  CFU: 43.3 ×10⁸ /ml
[5]
  CFU: 8.5 ×10⁸ /ml
[6]
  CFU: 162.1 ×10⁵ /ml
[7]
  CFU: 41.8 ×10⁸ /ml
[8]
  CFU: 819.2 ×10⁵ /ml
[9]
  CFU: 39.6 ×10⁸ /ml
[10]
  CFU: 18.4 ×10⁸ /ml
[11]
  CFU: 45.3 ×10⁸ /ml
[12]
  CFU: 324.1 ×10⁵ /ml
[13]
  CFU: 16.4 ×10⁸ /ml
[14]
  CFU: 894.7 ×10⁵ /ml
[15]
  CFU: 10.3 ×10⁸ /ml
[16]
  CFU: 48.7 ×10⁸ /ml
[17]
  CFU: 486.2 ×10⁵ /ml
[18]
  CFU: 39.1 ×10⁸ /ml
[19]
  CFU: 20.7 ×10⁸ /ml
[20]
  CFU: 61.2 ×10⁸ /ml
[21]
  Activity: inactive
[22]
  Activity: 0.16 µg/mL
[23]
  CFU: 268.6 ×10⁵ /ml

From ChEMBL document CHEMBL1649212, “AI-2/LuxS is involved in increased biofilm formation by Streptococcus intermedius in the presence of antibiotics” (2009)
